Rows were chosen to be rich in hits. Some 2.6% of all compounds tested hit in one or more screens of this group.
Vif inh: inhibitors of HIV Vif; inhibition, % at 7.49 µM; AID 602346; hit rate 0.35% among 340,000; HEK293T cells, Vif self-association by quenched fluorescence, imaging, 24 h; in the data active = inhibition above about 50%, passing the limit was not always enough
miR122 inh: blocks miR-122 activity in Huh7 sensor cells | Huh7 miR-122 Renilla luciferase sensor, 48 h; neutral wells = 0, positive control = 100 | hit rate 0.3% among 340,000 | activation (reporter increase), % at 12.5 µM;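 active = mean replicate activation score at least 90 and every replicate individually at or above 90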;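 also: higher luciferase means less miR-122 activity so hits act as miR-122 inhibitors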
S100A4 inh HTS: S100A4-myosin IIA interaction inhibition; P26447; S100A4/TAMRA-MyoIIA peptide fluorescence polarization; inhibition, % at 10.7 µM; hit rate 0.14% among 360,000;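 active = mean inhibition of at least 70% across replicates, with every replicate also reaching that level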
Target sequence (P26447 whole entry, looked up): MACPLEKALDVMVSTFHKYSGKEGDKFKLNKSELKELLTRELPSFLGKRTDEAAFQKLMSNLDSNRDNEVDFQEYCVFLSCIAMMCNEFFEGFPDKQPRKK
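Test system: S100A4 monomer protein; Medium: HEPES pH 7.2 with CaCl2, KCl, NaCl, DTT, Triton; Probe or stimulus: TAMRA-labelled myosin IIA heavy-chain peptide probe, 5 nM; Doses: one dose per compound; Times: polarization read 5 min after assay mix addition, stable 5–60 min; Benchmarks: neutral control DMSO, positive control TFP.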
Ecoli rRNA inh: inhibits bacterial ribosomal RNA function over humanized ribosomes; E. coli WT GFP vs humanized-ribosome RFP mutants, fluorescence, 24 h; stronger effect = lower value; DMSO median 0, no signal -100; GFP signal change (wild-type ribosome), % (no concentration beside the values); hit rate 1.6% among 350,000;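 active = significant combined selectivity score with lowered wild-type GFP, culture density cut under 30%, mutant RFP and density less affected; inactive = any of these conditions unmet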
FN deposit inh: fibronectin deposition inhibition. AH1F fibroblasts, Alexa488-fibronectin deposition fluorescence, overnight. inhibition, % at 12.6 µM. hit rate 0.086% among 350,000;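 active = mean inhibition across replicates of 30% or more, regardless of how many single replicates reach that level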;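 also: positive control wells lacked labelled fibronectin entirely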
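Material: AH1F fibroblast monolayer depositing Alexa488-labelled fibronectin into matrix | Input: 10000 AH1F cells/well | Medium: DMEM plus 2% serum, read in PBS | Reagent: Alexa488-fibronectin, 24 nM final in well | Compound dosing: One dose per compound, pinned | Schedule: 1 h adhesion, overnight exposure | Measured by: Fluorescence at 485 nm excitation, 525 nm emission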
Env fusion inh: blocks HIV Env-driven cell-cell fusion; HeLa-JRFL Env/CEM21 cell fusion, luciferase; inhibition, % at 12.3 µM; hit rate 1.1% among 360,000; AID 651610;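 active = mean replicate inhibition score of at least 50 and every replicate individually at or above 50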;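 also: 0% = plate neutral controls and 100% = maraviroc near 300 nM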
An asterisk follows results filed as active; ? = inconclusive; . = not tested or not shown; [ ] = dose if it differs, or a comment.

SMILES	Vif inh	miR122 inh	S100A4 inh HTS	Ecoli rRNA inh	FN deposit inh	Env fusion inh
CCCNC1=C(N(C(C)=O)c2cccc(F)c2)C(=O)c2ccccc2C1=O	5	-22	-1	-17	14	78*
CN1C(C(=O)Nc2ccc(OC(F)(F)F)cc2)=CC(c2cccs2)=NS1(=O)=O	-4	0	3	-29	1	18
NC(=O)C1Cc2ccccc2CN1C(=O)c1cc(C2CC2)nn1-c1ccccc1 (stereo unspecified)	1	.	-5	-21*	-7	.
Nc1ccc(N=Nc2ccc(N)cc2)cc1	-2	.	-6	-25*	-8	-49
CCCOc1ccccc1/C=C(\C#N)C(=O)Nc1cccc(C)n1	1	.	-7	-24*	.	-2
C[C@H]1CN([C@@H](C)CO)S(=O)(=O)c2ccc(C3=CCCC3)cc2O[C@@H]1CN(C)S(C)(=O)=O	.	6[16.7 µM]	.	0	.	11[16.7 µM]
COc1cc(Br)cc(/C=N/N(CCO)C2=NS(=O)(=O)c3ccccc32)c1OC	-11	9	1	-22*	4	0
CN(C)C(=O)C[C@@H]1CC[C@@H]2[C@H](COC[C@H](O)CN2CC2CCOCC2)O1	.	-5[16.7 µM]	-27	7	1	.
CCN(C[C@H]1N[C@@](C)(C(=O)OC)[C@H]2C(=O)N(Cc3ccccc3)C(=O)[C@@H]12)C(=O)c1ccc(C(C)(C)C)cc1	1	.	0	-6	13	69*
Nc1ccc2nc(SCc3cccc(F)c3)sc2c1	9	-10	17	-31*	.	-64
COC(=O)[C@@H]1[C@@H](CO)[C@@H]2Cn3c(ccc(-c4ccccc4)c3=O)[C@@H]2N1C(=O)CC1CC1	.	.	76*	0	.	5[16.7 µM]
Cc1ccc(S(=O)(=O)N(C)C[C@@H]2Oc3ccc(NC(=O)Cn4cnnn4)cc3CC(=O)N([C@H](C)CO)C[C@@H]2C)cc1	.	-10[16.7 µM]	-7	0	.	89*[16.7 µM]
Oc1ccc(/C=N/Nc2nc(-c3ccc(Cl)cc3)cc(C(F)(F)F)n2)cc1	-6	-30	3	-23*	-1	24
Cc1ccc(S(=O)(=O)N2CCC(=O)N(CCOC(=O)Nc3cccc(Cl)c3)CC2)cc1	28	-5	-1	-43	5	92*
COc1ccc(S(=O)(=O)Nc2ccc(C(F)(F)F)cc2)cc1OC	16	128*	.	.	4	-17
N#Cc1ccc(-c2nc3ccc(Br)cn3c2Cc2ccccc2C(F)(F)F)cc1	.	-4	1	-8	15	-17
Cc1ccc(-c2nnc(Nc3ccc(OCC(N)=O)cc3)c3ccccc23)cc1S(N)(=O)=O	-5	30	5	-13	-3	1
CO[C@H]1CN(C)C(=O)c2ccc(NS(C)(=O)=O)cc2OC[C@H](C)N(Cc2cccnc2)C[C@@H]1C	.	4[16.7 µM]	0	4	-4	.
COc1ccc2c(c1OC)C(=O)OC2	-5	0	-1	4	.	.
COCCNC(=O)C[C@H]1CC[C@H]2[C@@H](COc3ccc(NC(=O)Cc4ccccc4)cc3C(=O)N2C)O1	.	-20[16.7 µM]	16	4	-2	-1[16.7 µM]
Cc1ccc(NC(=O)CC2SC(=NCC3CCCO3)NC2=O)cc1Cl (stereo unspecified)	87*	-5	.	.	-7	.
C[C@H]1COCn2nncc2CC[C@H](Cc2ccccc2)C(=O)N1	.	.	.	4	-13	.
CC(C)(C)N(Cc1ccccc1)C(=O)CN1C(=O)c2ccccc2S1(=O)=O	-2	9	-22	-24*	11	-3
COc1ccc(NS(=O)(=O)c2ccc(OC)c(OC)c2)cc1OC	-1	?	.	.	-7	7
CC(=O)Cn1c(=O)c2c(nc3n2CCCN3Cc2ccccc2)n(C)c1=O	3	-5	-5	1	12	-3
SMILES	Vif inh	miR122 inh	S100A4 inh HTS	Ecoli rRNA inh	FN deposit inh	Env fusion inh
O=C(NCCCN1CCC(Cc2ccccc2)CC1)C1CC(=O)N(C2CCCCCC2)C1 (stereo unspecified)	-4	-5	.	.	.	55*
O=C(O)c1ccc(N2C(=O)C3C4c5ccccc5C(Br)(c5ccccc54)C3C2=O)cc1 (stereo unspecified)	-1	.	-4	-36*	.	11
O=[N+]([O-])c1ccccc1/C=N/n1c(-c2ccccc2)n[nH]c1=S	-3	8	-1	7	1	6
C[C@@H]1CCCCO[C@H](CN(C)C(=O)Nc2cccc3ccccc23)[C@H](C)CN([C@@H](C)CO)C(=O)c2cc(NC(=O)Nc3ccc4c(c3)OCO4)ccc2O1	.	7[16.7 µM]	-4	0	.	-62[16.7 µM]
CN1CCN(C(=O)C[C@H]2C[C@H]3c4cc(NS(=O)(=O)c5ccc(F)cc5)ccc4O[C@H]3[C@H](CO)O2)CC1	.	5[16.7 µM]	.	-2	-1	.
Cc1noc(C)c1S(=O)(=O)Nc1ccc2c(c1)C(=O)N([C@H](C)CO)C[C@@H](C)[C@@H](CN(C)CC1CCCCC1)OCCCC[C@H](C)O2	.	-1[16.7 µM]	9	-2	.	-5[16.7 µM]
COc1ccc(CC(=O)OCC(=O)Nc2ccc(N3CCOCC3)cc2)cc1	81*	-5	0	4	8	0
CCN(CC(=O)Nc1ccccc1-c1ccccc1)Cc1nc2ccccc2c(=O)[nH]1	1	24	-2	-25*	5	-38
CCOC(=O)c1sc(/N=C/N(C)C)c(C(=O)OCC)c1C	-2	.	.	.	3	-7
CC(C)(C)c1cc(C(c2cccnc2)N2CCN(CCO)CC2)cc(C(C)(C)C)c1O (stereo unspecified)	13	3	11	-30*	.	.
Cc1cc2[nH]c(=S)[nH]c2cc1C	-8	-3	-1	15	8	-274
Cc1nc(C(=O)N2CCc3c([nH]c4ccccc34)C2c2ccccn2)cs1 (stereo unspecified)	-7	5	3	-20*	-5	20
O=C(N/N=C/c1ccc(-n2ccnc2)cc1)c1cccs1	-6	0	-2	1	.	75*
COCc1c(C#N)c(NCc2cc(OC)c(OC)c(OC)c2)nc(C)c1[N+](=O)[O-]	-6	.	0	-6	2	57*
CC(=O)Nc1ccc2c(c1)C(=O)N(C)[C@@H]1CC[C@@H](CC(=O)NCc3ccc(Cl)cc3)O[C@H]1CO2	.	-68[16.7 µM]	-1	2	-6	.
COCCNC(=O)c1ccccc1NC(=O)c1ccccc1N(C)S(=O)(=O)c1ccc(C)cc1	5	23	.	.	.	.

High-throughput results from PubChem.
